From ChEMBL document CHEMBL1153560, “In vitro activities of doripenem and six comparator drugs against 423 aerobic and anaerobic bacterial isolates from infected diabetic foot wounds” (2008)
Values after ≈ are worked out from the molar mass of the structure shown.

Experiments:
Format in all cases: functional
[1] = system: Enterocloster clostridioformis; test: Antibacterial activity against Clostridium clostridioforme isolated from patient with diabetic foot infection after 44 to 48 hrs by agar dilution method
Procedure, shortened: (§1)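 CLSI M11-A7 agar dilution: serial twofold drug dilutions made on the test day and added to molten agar. Spots of 10^5 CFU were applied by replicator, with drug-free control plates inoculated before and after each set. Incubation was 44 to 48 h at 37°C in an anaerobic chamber. MIC was the lowest concentration giving no growth or a marked change in growth versus controls.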

[2] = system: Clostridium malenominatum; test: Antibacterial activity against Clostridium malenominatum isolated from patient with diabetic foot infection after 44 to 48 hrs by agar dilution method; procedure, shortened: as §1
Enterobacter cloacae = test: Antibacterial activity against Enterobacter cloacae isolated from patient with diabetic foot infection assessed as percent resistant isolates after 18 to 24 hrs by broth microdilution method
Procedure, shortened: (§2)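 Aerobes subcultured on Trypticase soy blood agar, then broth microdilution in cation-adjusted Mueller-Hinton broth. Trays prepared in-house with twofold dilutions and stored at −70°C. Overnight colonies suspended to about 5 × 10^5 CFU/ml final. Read after 18 to 24 h at 37°C. QC strains included S. aureus ATCC 29213 and E. coli ATCC 25922.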

Proteus vulgaris [3] = test: Antibacterial activity against Proteus vulgaris isolated from patient with diabetic foot infection assessed as percent resistant isolates after 18 to 24 hrs by broth microdilution method; procedure, shortened: as §2
[4] = system: Staphylococcus epidermidis; test: Antibacterial activity against Staphylococcus epidermidis isolated from patient with diabetic foot infection after 18 to 24 hrs by broth microdilution method
Procedure, shortened: (§3)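 Isolates were subcultured on Trypticase soy blood agar and tested by broth microdilution in cation-adjusted Mueller-Hinton broth. In-house trays of twofold drug dilutions were stored at −70°C. Overnight colonies gave a final inoculum of about 5 × 10^5 CFU/ml. Plates were read after 18 to 24 h at 37°C.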

[5] = system: Staphylococcus lugdunensis; test: Antibacterial activity against Staphylococcus lugdunensis isolated from patient with diabetic foot infection after 18 to 24 hrs by broth microdilution method
Procedure, shortened: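 Subcultured on Trypticase soy blood agar, then broth microdilution in cation-adjusted Mueller-Hinton broth. Trays were made in-house with serial twofold drug dilutions and stored at −70°C. Inoculum was colonies from overnight growth, final approximately 5 × 10^5 CFU/ml. MIC was read after 18 to 24 h at 37°C. QC strains: S. aureus ATCC 29213 and E. coli ATCC 25922.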

Bacteroides stercoris [6] = test: Antibacterial activity against Bacteroides stercoris isolated from patient with diabetic foot infection after 44 to 48 hrs by agar dilution method; procedure, shortened: as §1
[7] = system: Staphylococcus haemolyticus; test: Antibacterial activity against Staphylococcus haemolyticus isolated from patient with diabetic foot infection assessed as percent resistant isolates after 18 to 24 hrs by broth microdilution method
Bacteroides ovatus = test: Antibacterial activity against Bacteroides ovatus isolated from patient with diabetic foot infection assessed as percent resistant isolates after 44 to 48 hrs by agar dilution method
Procedure, shortened: (§4)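 Agar dilution per CLSI M11-A7. Twofold drug dilutions made on the test day and added to molten agar. Replicator-applied inoculum of 10^5 CFU/spot. Drug-free control plates inoculated before and after each drug set. Incubation at 37°C for 44 to 48 h, anaerobic chamber. MIC taken as the lowest concentration giving no growth or a marked change in growth versus controls.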

Bacteroides stercoris [8] = test: Antibacterial activity against Bacteroides stercoris isolated from patient with diabetic foot infection assessed as percent resistant isolates after 44 to 48 hrs by agar dilution method; procedure, shortened: as §4
[9] = system: Bacteroides thetaiotaomicron; test: Antibacterial activity against Bacteroides thetaiotaomicron isolated from patient with diabetic foot infection after 44 to 48 hrs by agar dilution method; procedure, shortened: as §1
[10] = system: Parabacteroides distasonis; test: Antibacterial activity against Parabacteroides distasonis isolated from patient with diabetic foot infection after 44 to 48 hrs by agar dilution method; procedure, shortened: as §1
Parabacteroides merdae = test: Antibacterial activity against Parabacteroides merdae isolated from patient with diabetic foot infection after 44 to 48 hrs by agar dilution method; procedure, shortened: as §1
Phocaeicola vulgatus = test: Antibacterial activity against Bacteroides vulgatus isolated from patient with diabetic foot infection assessed as percent resistant isolates after 44 to 48 hrs by agar dilution method; procedure, shortened: as §4
[11] = system: Parabacteroides distasonis; test: Antibacterial activity against Parabacteroides distasonis isolated from patient with diabetic foot infection assessed as percent resistant isolates after 44 to 48 hrs by agar dilution method; procedure, shortened: as §4
Klebsiella oxytoca = test: Antibacterial activity against Klebsiella oxytoca isolated from patient with diabetic foot infection after 18 to 24 hrs by broth microdilution method; procedure, shortened: as §3
Proteus vulgaris [12] = test: Antibacterial activity against Proteus vulgaris isolated from patient with diabetic foot infection after 18 to 24 hrs by broth microdilution method; procedure, shortened: as §3
[13] = system: Corynebacterium aurimucosum; test: Antibacterial activity against Corynebacterium aurimucosum isolated from patient with diabetic foot infection after 48 hrs by broth microdilution method
Procedure, shortened: (§5)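 Isolates were subcultured on Trypticase soy blood agar. Broth microdilution used cation-adjusted Mueller-Hinton broth with lysed horse blood, in-house trays of twofold drug dilutions stored at −70°C. Colonies from overnight growth gave a final inoculum of about 5 × 10^5 CFU/ml. Trays were read after 18 to 24 h at 37°C, up to 48 h for some strains.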

Corynebacterium simulans = test: Antibacterial activity against Corynebacterium simulans isolated from patient with diabetic foot infection after 48 hrs by broth microdilution method; procedure, shortened: as §5
Clostridium cadaveris = test: Antibacterial activity against Clostridium cadaveris isolated from patient with diabetic foot infection assessed as percent resistant isolates after 44 to 48 hrs by agar dilution method; procedure, shortened: as §4
[14] = system: Enterocloster clostridioformis; test: Antibacterial activity against Clostridium clostridioforme isolated from patient with diabetic foot infection assessed as percent resistant isolates after 44 to 48 hrs by agar dilution method; procedure, shortened: as §4
[Clostridium] innocuum = Antibacterial activity against Clostridium innocuum isolated from patient with diabetic foot infection assessed as percent resistant isolates after 44 to 48 hrs by agar dilution method; procedure, shortened: as §4
[15] = system: Clostridium malenominatum; test: Antibacterial activity against Clostridium malenominatum isolated from patient with diabetic foot infection assessed as percent resistant isolates after 44 to 48 hrs by agar dilution method; procedure, shortened: as §4
Anaerococcus tetradius = test: Antibacterial activity against Anaerococcus tetradius isolated from patient with diabetic foot infection assessed as percent resistant isolates after 44 to 48 hrs by agar dilution method; procedure, shortened: as §4
Finegoldia magna = test: Antibacterial activity against Finegoldia magna isolated from patient with diabetic foot infection assessed as percent resistant isolates after 44 to 48 hrs by agar dilution method; procedure, shortened: as §4
Corynebacterium striatum = test: Antibacterial activity against Corynebacterium striatum isolated from patient with diabetic foot infection assessed as percent resistant isolates after 48 hrs by broth microdilution method
Procedure, shortened: (§6)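 Isolates subcultured on Trypticase soy blood agar. Broth microdilution in cation-adjusted Mueller-Hinton broth with lysed horse blood, using in-house twofold dilution trays stored at −70°C. Inoculum from overnight colonies at about 5 × 10^5 CFU/ml final. Read after 18 to 24 h at 37°C, up to 48 h for some Corynebacterium strains.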

Corynebacterium accolens = test: Antibacterial activity against Corynebacterium accolens isolated from patient with diabetic foot infection assessed as percent resistant isolates after 48 hrs by broth microdilution method; procedure, shortened: as §6
Corynebacterium xerosis = test: Antibacterial activity against Corynebacterium xerosis isolated from patient with diabetic foot infection assessed as percent resistant isolates after 48 hrs by broth microdilution method; procedure, shortened: as §6

Row | Compound | MIC50 [1] | MIC90 [1] | MIC50 [2] | MIC90 [2] | MIC50 (Bacteroides stercoris [6]) | MIC90 (Bacteroides stercoris [6]) | Activity (Bacteroides ovatus) | Activity (Bacteroides stercoris [8]) | MIC50 [9] | MIC90 [9] | MIC50 [10] | MIC90 [10] | MIC50 (Parabacteroides merdae) | MIC90 (Parabacteroides merdae) | Activity (Phocaeicola vulgatus) | Activity [11] | Activity (Clostridium cadaveris) | Activity [14] | Activity ([Clostridium] innocuum) | Activity [15] | also measured
1 | C[C@@H](O)[C@H]1C(=O)N2C(C(=O)O)=C(S[C@@H]3CN[C@H](CNS(N)(=O)=O)C3)[C@H](C)[C@H]12 [DORIPENEM] | 0.06 µg/mL (≈ 0.143 µM) | 1 µg/mL (≈ 2.38 µM) | 0.06 µg/mL (≈ 0.143 µM) | 1 µg/mL (≈ 2.38 µM) | 0.25 µg/mL (≈ 0.595 µM) | 1 µg/mL (≈ 2.38 µM) | 0% | 0% | 0.25 µg/mL (≈ 0.595 µM) | 1 µg/mL (≈ 2.38 µM) | 0.25 µg/mL (≈ 0.595 µM) | 1 µg/mL (≈ 2.38 µM) | 0.25 µg/mL (≈ 0.595 µM) | 1 µg/mL (≈ 2.38 µM) | 0% | 0% | 0% | 0% | 0% | 0% | Activity (Enterobacter cloacae): 0%; Activity (Proteus vulgaris [3]): 0%; MIC50 [4]: 0.25 µg/mL (≈ 0.595 µM); MIC90 [4]: 2 µg/mL (≈ 4.76 µM); MIC50 [5]: 0.125 µg/mL (≈ 0.297 µM); MIC90 [5]: 0.125 µg/mL (≈ 0.297 µM); Activity [7]: 73%; MIC50 (Klebsiella oxytoca): 0.06 µg/mL (≈ 0.143 µM); MIC90 (Klebsiella oxytoca): 0.125 µg/mL (≈ 0.297 µM); MIC50 (Proteus vulgaris [12]): 0.125 µg/mL (≈ 0.297 µM); MIC90 (Proteus vulgaris [12]): 0.25 µg/mL (≈ 0.595 µM); MIC50 [13]: 1 µg/mL (≈ 2.38 µM); MIC90 [13]: 8 µg/mL (≈ 19 µM); MIC50 (Corynebacterium simulans): 0.125 µg/mL (≈ 0.297 µM); MIC90 (Corynebacterium simulans): 0.25 µg/mL (≈ 0.595 µM); Activity (Anaerococcus tetradius): 0%; Activity (Finegoldia magna): 0%
2 | C[C@@H](O)[C@H]1C(=O)N2C(C(=O)O)=C(S[C@@H]3CN[C@H](C(=O)Nc4cccc(C(=O)O)c4)C3)[C@H](C)[C@H]12 [ERTAPENEM] | 0.25 µg/mL (≈ 0.526 µM) | 2 µg/mL (≈ 4.21 µM) | 0.25 µg/mL (≈ 0.526 µM) | 2 µg/mL (≈ 4.21 µM) | 1 µg/mL (≈ 2.1 µM) | 2 µg/mL (≈ 4.21 µM) | 0% | 0% | 1 µg/mL (≈ 2.1 µM) | 2 µg/mL (≈ 4.21 µM) | 1 µg/mL (≈ 2.1 µM) | 2 µg/mL (≈ 4.21 µM) | 1 µg/mL (≈ 2.1 µM) | 2 µg/mL (≈ 4.21 µM) | 0% | 0% | 0% | 0% | 0% | 0% | Activity (Enterobacter cloacae): 0%; Activity (Proteus vulgaris [3]): 0%; MIC50 [4]: 2 µg/mL (≈ 4.21 µM); MIC90 [4]: 8 µg/mL (≈ 16.8 µM); MIC50 [5]: 0.5 µg/mL (≈ 1.05 µM); MIC90 [5]: 1 µg/mL (≈ 2.1 µM); Activity [7]: 73%; MIC50 (Klebsiella oxytoca): ≤ 0.015 µg/mL; MIC90 (Klebsiella oxytoca): ≤ 0.015 µg/mL; MIC50 (Proteus vulgaris [12]): ≤ 0.015 µg/mL; MIC90 (Proteus vulgaris [12]): 0.25 µg/mL (≈ 0.526 µM); MIC50 [13]: 1 µg/mL (≈ 2.1 µM); MIC90 [13]: 32 µg/mL (≈ 67.3 µM); MIC50 (Corynebacterium simulans): 0.5 µg/mL (≈ 1.05 µM); MIC90 (Corynebacterium simulans): 1 µg/mL (≈ 2.1 µM); Activity (Anaerococcus tetradius): 0%; Activity (Finegoldia magna): 0%
3 | CCC[C@@H]1C[C@@H](C(=O)N[C@@H]([C@H]2O[C@H](SC)[C@H](O)[C@@H](O)[C@H]2O)[C@H](C)Cl)N(C)C1 [CLINDAMYCIN] | 0.5 µg/mL (≈ 1.18 µM) | 16 µg/mL (≈ 37.6 µM) | 0.5 µg/mL (≈ 1.18 µM) | 16 µg/mL (≈ 37.6 µM) | 2 µg/mL (≈ 4.71 µM) | > 64 µg/mL | 20% | 20% | 2 µg/mL (≈ 4.71 µM) | > 64 µg/mL | 2 µg/mL (≈ 4.71 µM) | > 64 µg/mL | 2 µg/mL (≈ 4.71 µM) | > 64 µg/mL | 20% | 20% | 23% | 23% | 23% | 23% | Activity (Proteus vulgaris [3]): 0%; Activity (Corynebacterium striatum): 78%; Activity (Corynebacterium accolens): 78%; MIC50 [4]: 0.25 µg/mL (≈ 0.588 µM); MIC90 [4]: > 64 µg/mL; MIC50 [5]: 0.125 µg/mL (≈ 0.294 µM); MIC90 [5]: > 64 µg/mL; Activity (Corynebacterium xerosis): 78%; Activity [7]: 13%; MIC50 [13]: > 64 µg/mL; MIC90 [13]: > 64 µg/mL; MIC50 (Corynebacterium simulans): 2 µg/mL (≈ 4.71 µM); MIC90 (Corynebacterium simulans): > 64 µg/mL; Activity (Anaerococcus tetradius): 18%; Activity (Finegoldia magna): 0%
4 | Cc1ncc([N+](=O)[O-])n1CCO [METRONIDAZOLE] | 0.125 µg/mL (≈ 0.73 µM) | 0.25 µg/mL (≈ 1.46 µM) | 0.125 µg/mL (≈ 0.73 µM) | 0.25 µg/mL (≈ 1.46 µM) | 0.5 µg/mL (≈ 2.92 µM) | 1 µg/mL (≈ 5.84 µM) | 0% | 0% | 0.5 µg/mL (≈ 2.92 µM) | 1 µg/mL (≈ 5.84 µM) | 0.5 µg/mL (≈ 2.92 µM) | 1 µg/mL (≈ 5.84 µM) | 0.5 µg/mL (≈ 2.92 µM) | 1 µg/mL (≈ 5.84 µM) | 0% | 0% | 0% | 0% | 0% | 0% | Activity (Anaerococcus tetradius): 0%; Activity (Finegoldia magna): 0%
